Results on 14 compounds are retold here after PubChem BioAssay.

For orientation: inhibition means the relative decrease from the control value, in per cent.

Each structure is given as a SMILES string. Calls of active or inactive are those of the source.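 How the source made its calls, unless noted: active means fluorescence slope higher than the sample average by over 3 SD (cut at about -0.22 in these data, passing the limit was not always enough); inactive means the rest.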

A short description of test [1]: inhibitors of TNFa-induced NFkB p65 translocation, primary screen, imaging, HUVEC, MLSMR starter and 10KST1 sets (AID 438;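 active means inhibition above 20% together with a positive visual image hit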;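 further: compound added about 3h40 before a 20 min TNFalpha stimulation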;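 on inhibition: signal is the nuclear over cytoplasmic p65 intensity ratio per well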). Particulars: HUVEC TNFa-induced p65 nuclear translocation; cell count: measured here: nuclei count (cytotoxicity indicator), at 2.08 µM; inhibition: at 2 µM, stronger effect = higher value, 0% TNFa-plus-vehicle, 100% no-TNFa wells.
The nature of test [2]: reduction of polyQ htt aggregates in cells – imaging, exon1htt(103Q)mCFP cells, high-content imaging, primary screen (AID 483;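 active means visual image review flags a hit and inhibition of aggregation exceeds 20%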;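 further: compound exposure lasted 3 days before fixation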;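 on nuclei count: percent of the per-plate median nuclei count of sample wells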). The note with it: exon1htt(103Q)mCFP cell line, aggregate imaging, at 2 µM; inhibition of aggregation: stronger effect = higher value; nuclei count: measured here: cell count, toxicity.
A short description of test [3]: endothelial E-selectin expression blockers – imaging, HUVEC, immunofluorescence, MLSMR starter and 10KST1 sets, primary screen (AID 487;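 active means visually confirmed hit in the image check and inhibition above 20%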;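 on inhibition: signal is fraction of cell area covered by stained E-selectin grains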;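 on nuclei count: 100% = median nuclei count of all wells on the same plate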). The note with it: HUVEC TNFalpha-induced E-selectin immunofluorescence imaging, at 2 µM; inhibition: stronger effect = higher value; nuclei count: measured here: cell number, toxicity.
Test [4] concerns the target Voltage-gated potassium channel subunit beta-2 (Rattus norvegicus) (UniProt P62483). Description: inhibitors of rat Kvbeta2 reductase activity – biochemical, NADPH fluorescence, primary screen (AID 622).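 Further: slope of raw intensity against log time taken from 70 to 1610 s.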 Particulars: recombinant KvBeta, 4-cyanobenzaldehyde reduction, at 10 µM, stronger effect = higher value.
The target is the same in test [5]. The test is described as follows: enhancers of rat Kvbeta2 NADPH turnover – biochemical, NADPH fluorescence, primary screen (AID 623;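 active means NADPH fluorescence slope more negative than the mean of all samples by about 3 SD, 99.7% confidence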;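 further: fluorescence intensity change per second fitted from 20 to 320 s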). The note with it: Recombinant KvBeta, NADPH fluorescence decrease slope, 10 min; at 10 µM; stronger effect = lower value.
The target in test [6] is Alpha-2C adrenergic receptor (Homo sapiens) (UniProt P18825). The test is described as follows: compounds altering alpha2C-coupled GIRK flux – cell-based, HEK293 alpha2C/GIRK1/2, thallium flux, primary screen (AID 624;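 active means fluorescence slope after compound addition differing from the mean of all screened samples at 99.7% confidence, in either direction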;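 further: slope of fluorescence ratio to pre-addition baseline per second over 15 to 24 s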). Particulars: thallium flux BTC fluorescence, at 10 µM, actives lie on both sides.
Test [7] in a line: inhibitors of larval lipid processing in zebrafish, primary screen, whole organism, PED6 fluorescence, gall bladder and intestine (AID 686;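 active means a full or partial loss of lipid-probe fluorescence in the fish gall bladder, intestine or both, judged by eye; inactive means no fluorescence loss, or compound toxic to the fish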;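 further: larvae 5 to 7 days old with five fish per well; signal comes from phospholipase A2 cleavage of quenched PED6 carried via bile; overnight exposure to compound and PED6 before scoring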). Particulars: Zebrafish larvae PED6 lipid processing, fluorescence scoring; screened at 20 µM (by protocol). A digest of the protocol:
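system = live zebrafish larvae aged 5-7 days, whole organism | probe or stimulus = ingested quenched lipid PED6 at 100 nM | doses = 20 µM single dose | timing = overnight exposure | detection = fluorescence microscopy with visual scoring of gall bladder and intestine | read-out = visual per-well fluorescence inhibition score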

A short description of test [8]: blockers of RIG-like receptor reporter activation – cell-based, Sendai virus stimulus, luciferase, 10K MLSCN set, TLR/RLR signaling modifier project, primary screen (AID 602276;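 active means inhibition at or above 50% at 10 µM; inactive means inhibition below 50%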;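 further: firefly luciferase from ISG56 promoter only with Renilla not read in this screen; 0% = Sendai virus plus DMSO and 100% = medium plus DMSO without virus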). The note with it: HEK293 RL24 IRF3 luciferase reporter, at 10 µM, stronger effect = higher value. A general note: Reporter assays use an easily measured gene product as a stand-in for the process of interest.

Test [9] is described as follows: TLR3 IRF3 reporter activation blockers – cell-based, poly I:C stimulus, luciferase, 10K MLSCN set, primary screen (AID 602277;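 active means inhibition of the reporter signal at or above 50%; inactive means inhibition below 50%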). Particulars: HEK293-TLR3 RL24 IRF3 luciferase reporter, at 10 µM, stronger effect = higher value.

Sequence of Voltage-gated potassium channel subunit beta-2 (Rattus norvegicus) (P62483 whole entry, looked up): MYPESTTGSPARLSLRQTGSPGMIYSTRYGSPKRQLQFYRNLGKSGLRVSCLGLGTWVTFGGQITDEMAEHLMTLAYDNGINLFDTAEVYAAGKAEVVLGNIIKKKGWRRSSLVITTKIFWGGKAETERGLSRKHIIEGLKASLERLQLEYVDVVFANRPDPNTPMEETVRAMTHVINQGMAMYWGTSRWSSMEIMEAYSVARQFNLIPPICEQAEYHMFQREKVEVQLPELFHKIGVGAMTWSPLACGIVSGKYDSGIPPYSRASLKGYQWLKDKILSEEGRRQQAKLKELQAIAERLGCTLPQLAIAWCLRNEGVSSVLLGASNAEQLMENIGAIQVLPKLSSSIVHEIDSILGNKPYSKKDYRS
Sequence of Alpha-2C adrenergic receptor (Homo sapiens) (P18825 whole entry, looked up): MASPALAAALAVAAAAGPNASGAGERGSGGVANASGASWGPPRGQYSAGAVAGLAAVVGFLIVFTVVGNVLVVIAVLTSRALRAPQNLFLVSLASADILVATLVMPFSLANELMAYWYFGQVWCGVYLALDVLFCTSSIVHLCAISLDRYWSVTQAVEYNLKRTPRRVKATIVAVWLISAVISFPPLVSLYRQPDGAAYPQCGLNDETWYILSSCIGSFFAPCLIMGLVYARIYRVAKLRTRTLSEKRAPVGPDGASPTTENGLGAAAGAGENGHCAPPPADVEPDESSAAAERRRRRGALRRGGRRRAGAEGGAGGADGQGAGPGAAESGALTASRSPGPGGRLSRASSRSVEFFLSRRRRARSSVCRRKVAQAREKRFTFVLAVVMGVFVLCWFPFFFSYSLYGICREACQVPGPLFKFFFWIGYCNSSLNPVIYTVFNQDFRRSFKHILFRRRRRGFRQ

Take `CC1(C)CC(=O)C(C=NC(CCC(N)=O)C(=O)O)=C(O)C1` (stereo not drawn): in test [1], the cell count is 520. The inhibition in [1] was -22.3% (inactive); in test [3], 54.4% (active); in test [8], 13.3% (inactive); in test [9] it was 13.8% (inactive). Moreover, in test [2], the inhibition of aggregation was -15.6% (inactive). In addition, the values for the nuclei count in [2] and in [3] were 113% and 93.1%, respectively. The fluorescence slope in test [4] was -0.382 (inactive). In addition, in test [5], the NADPH fluorescence slope was -1e-05 (inactive). Also, in test [6], the slope was 0.00504 (inactive). Besides, in [7], the call was inactive.
For the compound `CCCn1c(SCC(=O)NC(=O)NCc2ccco2)n[nH]c1=O`, the cell count in [1] turned out to be 424. In addition, the inhibition in test [1] was 3.7% (inactive); in [3], -178% (inactive); in test [8], 2.79% (inactive); in test [9], 15.3% (inactive). Moreover, the inhibition of aggregation in test [2] was -7.6% (inactive). Also, the nuclei count in [2] amounted to 73.3%; in test [3], 117%. Further, the fluorescence slope in [4] is -0.39 (inactive). The NADPH fluorescence slope in test [5] was -3.4e-05 (inactive). The slope in test [6] is 0.00519 (inactive). Moreover, in [7], the compound was called inactive.
Take `Cc1c(C)n(C(=O)CN2CCN(c3ccccn3)CC2)c2ccccc12`: the cell count in test [1] came to 428. Moreover, the inhibition in test [1] is 2.3% (inactive); in test [3] it was 3.5% (inactive); in [8], 8.12% (inactive); in test [9], 11.3% (inactive). For the same compound, the inhibition of aggregation in test [2] is 2.9% (inactive). For the same compound, the nuclei count in test [2] stood at 95.7%; in test [3], 131%. Also, the fluorescence slope in test [4] is -0.376 (inactive). In test [5], the NADPH fluorescence slope was -3.7e-05 (inactive). Further, the slope in test [6] was 0.00497 (inactive). Moreover, in test [7], the result was inactive.
Take `CCCCCCn1c(CN2CCCC(C)C2)nc2c1c(=O)n(C)c(=O)n2C` (stereo not drawn): the cell count in test [1] was determined as 302. Besides, the inhibition in [1] was -3.8% (inactive); in test [3] it was -46.9% (inactive); in test [8], 17.5% (inactive); in test [9], 9.02% (inactive). Besides, the inhibition of aggregation in test [2] is -10.6% (inactive). Moreover, the nuclei count in test [2] was determined as 104%; in [3], 114%. Further, the fluorescence slope in test [4] is -0.396 (inactive). In [5], the NADPH fluorescence slope is -4.7e-05 (inactive). In addition, the slope in [6] is 0.00516 (inactive). Also, the result in test [7] was inactive.
As for `N#CCC(=O)Nc1ncn(Cc2ccccc2Cl)n1`, the cell count in test [1] came out at 273. In addition, the inhibition in test [1] is -2.5% (inactive); in [3], -51.5% (inactive); in test [8] it was -5.79% (inactive); in test [9], 4.42% (inactive). Further, the inhibition of aggregation in [2] is -6% (inactive). In addition, the nuclei count is 87.3% in test [2] and 105% in test [3]. In [4], the fluorescence slope is -0.456 (inactive). Also, the NADPH fluorescence slope in test [5] was 1.5e-06 (inactive). Besides, the slope in test [6] was 0.00405 (inactive). Besides, in test [7], the call was inactive.
As for `CCCc1cc(N2CCCC2)n2nc(C)c(-c3ccccc3)c2n1`, in test [1], the cell count came to 531. For the same compound, the inhibition was -11% (inactive) in test [1], -22.9% (inactive) in [3], 14% (inactive) in test [8] and -0.253% (inactive) in [9]. The inhibition of aggregation in test [2] is -13.4% (inactive). Besides, the nuclei count in test [2] came to 112%; in test [3] it was 122%. For the same compound, in test [4], the fluorescence slope was -0.118 (inactive). In addition, in test [5], the NADPH fluorescence slope was 9.3e-07 (inactive). Moreover, the slope in test [6] was 0.00457 (inactive). For the same compound, the call in [7] was inactive.
`Cc1cc(=O)n2[nH]c(-c3ccc(Cl)cc3)cc2n1`: in test [1], the cell count was determined as 540. The inhibition in test [1] is -2.9% (inactive); in [3] it was 46.6% (inactive); in test [8], -16.8% (inactive); in [9], -40.2% (inactive). In addition, the inhibition of aggregation in test [2] is 0% (inactive). In addition, the nuclei count amounted to 87.6% in [2] and 69.3% in [3]. Further, the fluorescence slope in [4] is -0.42 (inactive). The NADPH fluorescence slope in test [5] was -3.9e-05 (inactive). The slope in [6] is 0.0052 (inactive). In addition, in test [7], the call was inactive.
For the compound `O=C(CSc1nc2ccccc2[nH]1)N1CCCCC1`, the cell count in test [1] was 433. The inhibition was 0.5% (inactive) in test [1], 13.2% (inactive) in [3], -14.8% (inactive) in test [8] and -73.7% (inactive) in test [9]. In test [2], the inhibition of aggregation is 16% (inactive). Besides, the nuclei count in test [2] was determined as 102%; in [3], 99.3%. In addition, the fluorescence slope in test [4] was -0.435 (inactive). Moreover, in [5], the NADPH fluorescence slope is -3.6e-05 (inactive). Besides, in test [6], the slope was 0.00459 (inactive). The call in [7] was inactive.
On to `Cc1nn(C(=O)c2ccccc2)c2c1C(=O)CC(C)(C)C2`, for which the cell count in test [1] was 380. Further, the inhibition in test [1] was 1.3% (inactive); in [3] it was -114% (inactive); in test [8] it was 18.8% (inactive); in test [9] it was 17.1% (inactive). In test [2], the inhibition of aggregation was -11.8% (inactive). Besides, the nuclei count in test [2] was 104%; in [3] it was 112%. In addition, the fluorescence slope in [4] is -0.419 (inactive). In test [5], the NADPH fluorescence slope is -1e-05 (inactive). In addition, the slope in test [6] was 0.00514 (inactive). For the same compound, the compound was called inactive in test [7].
On to `Cc1ccc(S(=O)(=O)N2CCN(c3nc(C)nc4sc(C)c(C)c34)CC2)cc1`, for which the cell count in test [1] is 345. Moreover, the inhibition in [1] is 10.5% (inactive); in test [3] it was -191% (inactive); in test [8], 5.42% (inactive); in test [9], 4.33% (inactive). Also, in test [2], the inhibition of aggregation was -6.6% (inactive). Further, the nuclei count in test [2] came to 110%; in test [3] it was 108%. In addition, in test [4], the fluorescence slope was -0.387 (inactive). Further, the NADPH fluorescence slope in [5] was -5.6e-05 (inactive). Moreover, the slope in test [6] is 0.0062 (inactive). Also, in test [7], the result was inactive.
In the case of `COC(=O)c1cccc(NC(=O)CN2CCN(Cc3ccccc3)CC2)c1`, the cell count in test [1] worked out at 382. Also, the inhibition is -6.1% (inactive) in [1], -28.9% (inactive) in test [3], 12.8% (inactive) in [8] and 14.9% (inactive) in test [9]. Moreover, the inhibition of aggregation in [2] is -15.3% (inactive). The nuclei count stood at 124% in test [2] and 121% in [3]. In addition, the fluorescence slope in [4] was -0.372 (inactive). Besides, the NADPH fluorescence slope in test [5] is -9.8e-07 (inactive). Besides, in test [6], the slope was 0.0056 (inactive). Besides, the result in test [7] was inactive.
Turning to `COC(=O)c1[nH]c2ccc(C)cc2c1NC(=O)CN1CCCC(C)(C)C1`, the cell count in [1] is 422. In addition, the inhibition is 7.3% (inactive) in test [1], -330% (inactive) in [3], 8.28% (inactive) in test [8] and 18% (inactive) in [9]. Also, in test [2], the inhibition of aggregation is -2.1% (inactive). In addition, the nuclei count in test [2] is 101%; in test [3], 107%. In addition, the fluorescence slope in [4] is -0.37 (inactive). In addition, in test [5], the NADPH fluorescence slope was -2.6e-05 (inactive). Further, the slope in test [6] was 0.00452 (inactive). Moreover, in test [7], the call was inactive.
As to `Cc1csc(NC(=O)c2ccccc2C(=O)O)n1`, the cell count in [1] worked out at 418. Further, the inhibition was 9% (inactive) in test [1], -46.7% (inactive) in [3], 5.94% (inactive) in [8] and 3.54% (inactive) in test [9]. Also, the inhibition of aggregation in [2] is -16.7% (inactive). For the same compound, the nuclei count was 111% in test [2] and 116% in test [3]. Besides, in test [4], the fluorescence slope is -0.358 (inactive). In [5], the NADPH fluorescence slope is -6.8e-05 (inactive). Moreover, the slope in [6] is 0.00549 (inactive). Moreover, in test [7], the compound was classed as inactive.
Take `Cc1ccc(S(=O)(=O)NCC(c2cccnc2)N(C)C)cc1` (stereo not drawn): in test [1], the cell count stood at 453. For the same compound, the inhibition in test [1] was -1.9% (inactive); in test [3], -33.6% (inactive); in test [8], 7.09% (inactive); in [9], 15.6% (inactive). In addition, the inhibition of aggregation in test [2] is 2.5% (inactive). Further, the nuclei count was 106% in test [2] and 127% in [3]. For the same compound, the fluorescence slope in test [4] was -0.464 (inactive). Moreover, in [5], the NADPH fluorescence slope is -9.5e-06 (inactive). In addition, the slope in test [6] was 0.00528 (inactive). Also, the compound was classed as inactive in [7].
